Assay outcomes as filed in PubChem.
CFTR F508del cor: CFTR F508del correction in bronchial cells. CFBE cells, YFP halide quenching; stimulated with forskolin plus potentiator P3; % fluorescence drop versus neutral controls. activity (quench increase), % at 7.58 µM. hit rate 0.36% among 350,000;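 active = mean added fluorescence quench of at least 8% versus neutral control, with both replicates also reaching 8%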;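 note: cells transiently co-express mutant CFTR-F508del with the halide-sensitive YFP; corrector assay measuring rescue of mutant channel to the surface after 24 h compound exposure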
ARNT-TACC3 inh: ARNT/TACC3 interaction disruption | AlphaScreen His-ARNT PAS-B/GST-TACC3 binding, luminescence; TACC3 fragment carries E629A point mutation | inhibition, % at 9.99 µM | hit rate 0.66% among 390,000;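 active = mean inhibition of replicates at least 50% and at least half of replicates each reaching 50%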;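 note: 0% = complete ARNT plus TACC3 wells and 100% = ARNT alone without TACC3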
miR-122 sensor: miR-122 inhibition in Huh7 cells; Huh7 miR-122 Renilla luciferase sensor, 48 h; neutral wells = 0, positive control = 100; activation (reporter increase), % at 12.5 µM; hit rate 0.3% among 340,000; AID 602342;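 active = mean replicate activation score at least 90 and every replicate individually at or above 90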;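 note: higher luciferase means less miR-122 activity so hits act as miR-122 inhibitors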
PGC1a acetyl inh: lowers PGC1a acetylation signal in U2OS cells | AlphaScreen anti-acetyl-lysine; with virally co-expressed GCN5 acetyltransferase | inhibition, % at 15.6 µM | hit rate 0.17% among 350,000;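 active = every replicate shows inhibition of at least 40%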;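 note: 0% = neutral control wells and 100% = positive control wells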
CAL PDZ FP-1: inhibitors of human CAL PDZ peptide binding; Q9HD26; purified CAL PDZ, TMR-peptide fluorescence polarization, 1 h; inhibition, % at 20 µM; hit rate 0.02% among 330,000; AID 504414;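 active = highest replicate inhibition of at least 40%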;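 note: plate controls were DMSO neutral control wells for no effect and unlabeled competitor peptide control wells for full effect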
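Material – purified CerCALP PDZ construct · Detection – FP readout, S and P plane fluorescence · Measure – percent inhibition from loss of millipolarization · Controls – unlabelled peptide for full inhibition, DMSO wells as neutral · Probe or stimulus – TMR-labelled reporter peptide T*-PRC34 bound in PDZ groove · Times – 1 h at RT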
CAL PDZ FP-2: blocks peptide binding to the human CAL PDZ domain; purified CAL PDZ, TMR-peptide fluorescence polarization, 1 h; inhibition, % at 24.9 µM; hit rate 0.92% among 300,000;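 active = mean inhibition of at least 30% with at least half of replicates also reaching 30%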;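 note: 0% = DMSO neutral control and 100% = excess unlabeled competitor peptide PRC23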
Active calls of the source: *; · = no result shown; + = active, no number; [ ] = another dose, or the depositor's remark. Most compounds without a hit are left out; they make up all but 1.7% or so of the library.

SMILES	CFTR F508del cor	ARNT-TACC3 inh	miR-122 sensor	PGC1a acetyl inh	CAL PDZ FP-1	CAL PDZ FP-2
CC(=O)NC(Cc1ccccc1)C(C)=O (stereo not given)	0	0	-6	5	33	100*
COc1ccccc1CNC(=O)c1n[nH]c2ccccc12	-1	3	-5	1	-3	-1
CC(C)CC#Cc1cnc2c(c1)C(=O)N([C@H](C)CO)C[C@@H](C)[C@H](CN(C)Cc1ccccc1F)O2	-2	12	32[16.7 µM]	-29	·	·
COc1ccc(COc2cc(-c3cccc(OC)c3)nc3ccc(NC(=O)c4ccc(OC)cc4)cc23)cc1	8.2*	·	·	·	-1	-2
COc1ccc(S(=O)(=O)N2CCC(C(=O)N[C@H](C(=O)N3CCCCCC3)C(C)C)CC2)cc1	0	7	-1	-16	0	-4
O=S(=O)(O)c1cc(O)c2c(O)c(N=Nc3cc(Cl)ccc3O)c(S(=O)(=O)O)cc2c1	·	69*	-32	-2	2	1
COc1ccc(-c2cc(=O)[nH][nH]2)cc1OC	·	50*	-4	7	·	-5
Brc1ccc2c(c1)-c1ccccc1C1=NCCN12	3	·	28	-5	·	·
Cc1ccccc1NC(=O)CSc1nn2c(=O)c(C)nnc2s1	0	51*	-3	0	-1	-1
S=c1nc[nH]c2c1ncn2-c1ccccc1	0	-11	7	-6	-1	48*
O=C(N/N=C/c1ccccn1)C(=O)N1CCCCCC1	1	53*	·	3	0	·
O=C(C[C@H]1C=C[C@H](NC(=O)Nc2ccccc2)[C@H](CO)O1)NCc1ccccn1	2	3	-4[16.7 µM]	1	·	·
CC1CCCN(C(=O)Cn2nnc(-c3ccc(F)cc3)n2)C1 (stereo not given)	3	16	1	-4	-1	·
CCC(=O)N[C@H]1C=C[C@H](CC(=O)NCC2CCCCC2)O[C@@H]1CO	-1	-24	-4[16.7 µM]	3	·	·
CCOC(=O)c1ccc(-c2ccc(C=O)o2)cc1	1	-1	·	·	-1	64*
O=C(NCCC(=O)N1CCCC1)c1ccccc1Cl	0	-5	·	·	0	39*
OC(COc1ccc(Cl)cc1)CN1CCC(Cc2ccccc2)CC1 (stereo not given)	-2	-1	-3	9	-2	-3
Cc1ccc(Cn2ccc(NC(=O)c3cc(-c4ccccc4)on3)n2)cc1	2	-14	0	-10	-3	-7
Cc1noc(C)c1NC(=O)Nc1ccc2c(c1)C(=O)N([C@H](C)CO)C[C@@H](C)[C@@H](CN(C)C(=O)Nc1ccccc1)OCCCC[C@@H](C)O2	0	-6	-5[16.7 µM]	2	·	·
CC(=O)C[C@H]1c2cc(C(F)(F)F)ccc2S(=O)(=O)N1C1CCCC1	1	-2	105*	9	0	-1
CSc1ccc(S(=O)(=O)Nc2ccc(F)cc2)cc1	·	-11	120*	-8	-1	-4
Cc1ccc(OCC(=O)N(Cc2ccccc2)c2ccccn2)cc1	-2	-11	10	-11	-2	-2
CN1C(=O)c2cc(NC(=O)c3ccc(Cl)cc3)ccc2OC[C@H]2O[C@H](CC(=O)O)CC[C@@H]21	-3	·	2[16.7 µM]	8	·	·
C[C@H](CO)N1C[C@H](C)[C@@H](CN(C)C(=O)CC2CC2)Oc2cc(C#CC(C)(C)O)ccc2S1(=O)=O	-2	-12	2[16.7 µM]	-22	·	·
N#Cc1ccc(CSC2=NCCN2)cc1	4	32	·	-21	0	-4
SMILES	CFTR F508del cor	ARNT-TACC3 inh	miR-122 sensor	PGC1a acetyl inh	CAL PDZ FP-1	CAL PDZ FP-2
N/C(=N\OC(=O)Cc1ccccc1[N+](=O)[O-])c1cccnc1	1	-2	·	-4	·	77*
COC(=O)c1c(SCC(=O)NC2CCCCC2)[nH]c2ccccc2c1=O	2	-1	-3	2	-2	31*
Cc1noc(C)c1NC(=O)N(C)C[C@@H]1Oc2cc(C#CCC3CCCC3)ccc2S(=O)(=O)N([C@H](C)CO)C[C@@H]1C	1	2	-14[16.7 µM]	1	·	·
O=C(Nc1ccc2ccccc2c1)c1cccc2ccccc12	0	-4	0	-9	0	70*
Cc1ccc(CN2CCN(/N=C/c3ccc(O)c(O)c3)CC2)cc1	-2	9	-4	4	-2	-2
CN(C)CCCNC(=O)[C@@H]1[C@@H](CO)[C@@H]2Cn3c(ccc(-c4cccc(F)c4)c3=O)[C@H]1N2	4	·	·	7	·	·
CCCC#Cc1cnc2c(c1)C(=O)N([C@@H](C)CO)C[C@H](C)[C@@H](CN(C)C(=O)CCN1CCCCC1)O2	2	-6	8[16.7 µM]	1	·	·
CN(C)C(N)=NCCC[C@H](N)C(=O)O	-3	+	-1	-2	-1	-2
Cc1cc(C(=O)CN2CCN(CC(=O)Nc3cccc(F)c3)CC2)c(C)n1C1CC1	2	8	·	·	0	-6
CC(C)c1ccc(NC(=O)c2n[nH]c(=O)c3ccccc23)cc1	-2	4	-3	108*	-1	35*
Cc1cc(C(=O)N2CCCC(N3CCN(c4ccccc4C)CC3)C2)n(C)n1 (stereo not given)	1	-4	-4	2	0	31*
Cc1ccc(S(=O)(=O)Nc2ccc3c(c2)C(=O)N([C@H](C)CO)C[C@H](C)[C@H](CN(C)Cc2ccc4c(c2)OCO4)O3)cc1	2	-12	-11[16.7 µM]	-8	·	·
COC(=O)c1ccc(=O)c2nc3/c(=C/O)c(O)cc(=O)c3[nH]c12	-1	59*	0	6	3	-1
Cc1ccc(OCCSc2cc(C)nc(N)n2)cc1	·	-7	·	·	0	-3
COc1cc(/C=C2\SC(=S)N(NS(=O)(=O)c3ccc(C)cc3)C2=O)cc(OC)c1OC	-1	-4	1	18	0	0
CC(=O)Nc1ccccc1NC(=O)C/C(C)=N/NC(=O)c1ccc([N+](=O)[O-])c(Cl)c1	·	1	-10	2	-1	30*
Cc1ccc(C)c(S(=O)(=O)NC(C)CCc2ccccc2)c1 (stereo not given)	0	-5	193*	-8	-2	2
C[C@H]1CN([C@@H](C)CO)C(=O)c2cc(NS(=O)(=O)c3ccc(Cl)cc3)ccc2O[C@H]1CN(C)S(=O)(=O)c1cccs1	2	-6	-5[16.7 µM]	-5	·	·
COc1ccc2c3c([nH]c2c1)[C@H](CO)N(C(C)=O)CC31CCN(C(=O)Nc2ccc(F)cc2F)CC1	0	·	·	-1	·	·
